Screening data (PubChem)
Only a selection was taken, and hits are over-represented in it overall.
CHOP UPR activ – activators of apoptotic arm of unfolded protein response (CHOP). activation, % at 10 µM. CHO-CHOP luciferase reporter, UPR activation, luminescence; percent of tunicamycin response over DMSO baseline. AID 449763. actives 0.34% (n = 330,000);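 active = at 10 µM dose, activation of 40% or more, normalized to positive control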;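 also: 100% = tunicamycin at 10 µg/mL and 0% = DMSO alone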
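Test system: CHO CHOP reporter cells. Input: 500 CHO-CHOP cells per well. Medium: F12 with 10% FBS. Technique: luciferase luminescence. Measure: percent activation relative to tunicamycin control. Dosing: 10 µM compound, 0.5% DMSO. Timing: 16-18 h cell attachment, then 6 h compound exposure, 37 °C.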
CTSL1 counter – counter-screen for PFM18AAP inhibitors: inhibitors of F. hepatica cathepsin L1. inhibition, % at 5.96 µM. recombinant F. hepatica cathepsin L1, Z-Leu-Arg-MCA fluorescence. actives 0.49% (n = 300,000). AID 1906;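 active = inhibition above the mean of all tested compounds plus 3 SD, set per screening campaign, cut at about 17% in these data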;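 also: 0% = plate median of test compound wells and 100% = 1 µM Z-Phe-Ala-diazomethylketone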
CHOP inhibitor – CHOP inhibition in unfolded protein response | CHO-K1 CHOP-promoter luciferase, tunicamycin-induced, 15-18 h | inhibition, % at 10 µM | actives 3.8% (n = 220,000);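 active = compounds that reduced the stress-induced luciferase reporter signal by more than about 70% of percent inhibition, limit read from the data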;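 also: 0% = tunicamycin plus vehicle and 100% = wells without tunicamycin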
XBP1 UPR activ – activators of adaptive arm of unfolded protein response (XBP1); AID 463104; actives 0.33% (n = 330,000); CHO-XBP1 luciferase reporter, IRE1-XBP1 UPR activation, luminescence; percent of tunicamycin response, DMSO as zero; activation, % at 20 µM;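 active = versus positive control, 20 µM dose yields 30% or more activation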;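 also: 100% = tunicamycin at 10 µg/mL and 0% = DMSO only wells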
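Material: IRE1-XBP1 luciferase reporter CHO line / Quantity: one thousand reporter cells per well / Buffer or medium: F12 with 10% serum / Compound: 20 µM single concentration, DMSO 1% / Times: 6 h treatment, 37 °C / Detection: Steady-Glo luciferase glow luminescence, 10 min after reagent addition / Benchmarks: tunicamycin high, DMSO low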
UCH37 inh – human UCH37 deubiquitinating enzyme inhibition | Q9Y5K5 | purified proteasome/UCH37, Ub-AMC cleavage fluorescence | inhibition, % (concentration not given with the values) | actives 0.33% (n = 330,000) | AID 588478;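 active = mean inhibition over replicate wells above about 20%, limit read from the data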;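 also: 0% = compound-free wells with enzyme and 100% = wells lacking proteasome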
Target sequence (Q9Y5K5 whole entry, looked up): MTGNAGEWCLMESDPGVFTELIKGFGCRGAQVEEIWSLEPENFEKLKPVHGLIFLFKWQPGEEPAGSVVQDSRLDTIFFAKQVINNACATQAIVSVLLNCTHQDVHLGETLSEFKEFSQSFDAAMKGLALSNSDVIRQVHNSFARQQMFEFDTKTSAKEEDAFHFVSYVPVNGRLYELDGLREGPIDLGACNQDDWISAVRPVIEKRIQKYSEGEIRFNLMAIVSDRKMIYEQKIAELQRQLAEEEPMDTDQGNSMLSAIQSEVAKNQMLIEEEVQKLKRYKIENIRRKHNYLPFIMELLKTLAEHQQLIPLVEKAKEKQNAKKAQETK
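Reagent: Ub-AMC substrate; assay system: Proteasome-associated human UCH37 deubiquitinase; controls: no-proteasome and no-compound wells; read-out: % inhibition of Ub-AMC cleavage fluorescence; timing: 30 min preincubation with enzyme, 25 min cleavage at room temperature; signal: AMC fluorescence from Ub-AMC cleavage, excitation 355 nm, emission 460 nm; buffer or medium: Tris-HCl pH 7.4 plus ovalbumin, ATP-MgCl2, DTT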
* hit, by the source's call; . = no result shown.

SMILES | CHOP UPR activ | CTSL1 counter | CHOP inhibitor | XBP1 UPR activ | UCH37 inh
O=C(Cc1ccc(F)cc1)N1CCC(CC2CC(c3cccc(Br)c3)=NO2)(C(=O)NCC2CCCCC2)CC1 (stereo not drawn) | 1 | 5 | . | 2 | 2
CCOC(=O)Nc1ccc2c(c1)N(C(=O)CCN(CC)CC)c1ccccc1S2=O (stereo not drawn) | 5 | 17* | . | -4 | 5
Cc1ccc(C(=O)N/C(=C/c2ccco2)C(=O)OCN2C(=O)c3ccccc3C2=O)cc1 | 2 | 43* | 27 | -2 | 5
Cn1c(Cl)c(C=NOC(=O)c2cccc(Cl)c2)c2ccccc21 | . | . | . | . | -1
COc1ccc(CN=Cc2c(O)[nH]c3ccccc23)cc1 | 0 | 21* | 16 | -2 | 8
CCOC(=O)c1sc(NC(=O)Nc2ccccc2Cl)cc1C | 6 | 4 | 80* | 4 | 2
CCNc1nc(Sc2ccc(C)cc2)cc(C(F)(F)F)n1 | -1 | -2 | 87* | 4 | 0
O=C(O)CCC(=O)N1CN2CN(C(=O)CCC(=O)O)CC([N+](=O)[O-])(C2)C1 | 0 | 2 | 17 | -1 | 1
Cc1ccc(-c2n[nH]c(=S)n2N=C/C=C\c2ccccc2[N+](=O)[O-])cc1 | . | . | . | . | 8
CC(Oc1ccccc1F)C(=O)NCCN1CCCCC1 (stereo not drawn) | -1 | -2 | 74* | -7 | -3
O=C(/C=C/c1cccc([N+](=O)[O-])c1)N1CCN(c2ccccn2)CC1 | -1 | -2 | . | -7 | -3
CSc1ccccc1NC(=O)COc1ccc(Cl)cc1C | 3 | -1 | 83* | 4 | 2
N#C/C(=C\c1ccc(O)c(O)c1)C(=O)N1CCc2ccccc21 | 175* | 8 | . | 11 | 0
CCN(CC)S(=O)(=O)c1ccc(Oc2ccc(S(=O)(=O)N(CC)CC)cc2)cc1 | 5 | 0 | 72* | -4 | 1
CC(C)(Oc1ccc(Cl)cc1)C(=O)N1CCC(C(N)=O)CC1 | -1 | 2 | -8 | 0 | 2
Cc1ccc(Sc2c(O)c3ccccc3n(C)c2=O)cc1 | . | . | -31 | . | 2
COc1ccc(-n2c(=S)[nH]c3cc(C(=O)NCc4ccccc4OC)ccc3c2=O)c(OC)c1 | -1 | -2 | . | -2 | 0
Cc1nc(SCC(=O)NCc2ccc3c(c2)OCO3)c(C#N)c2c1CCCC2 | 7 | 21* | 11 | 0 | 0
CCC1CCCN1Cn1cnc2c([nH]c3ccc(Cl)cc32)c1=O (stereo not drawn) | 0 | 19* | 38 | -1 | -12
CCOC(=O)Cn1nnnc1CN(Cc1cccs1)Cc1cc2cc(C)ccc2[nH]c1=O | -2 | -3 | 10 | 0 | -3
O=C(COc1ccccc1[N+](=O)[O-])N(Cc1ccco1)C1CCS(=O)(=O)C1 (stereo not drawn) | 0 | 25* | . | -7 | 1
CCCNC(=O)c1ccc2snnc2c1 | -3 | -2 | 20 | -1 | 4
Cc1ccc(C)n1-c1cc([N+](=O)[O-])ccc1-n1ccnc1 | -1 | 0 | -4 | -2 | 7
CN(C)CCN(C(=O)/C=C/c1cccs1)c1nc2c(F)cc(F)cc2s1 | -3 | 2 | 106* | -3 | -24
CCOc1ccc(C(=O)/C=C/Nc2ccc(S(=O)(=O)Nc3cc(C)nc(C)n3)cc2)cc1 | 3 | 5 | . | 0 | 4
SMILES | CHOP UPR activ | CTSL1 counter | CHOP inhibitor | XBP1 UPR activ | UCH37 inh
Cc1ccc(-n2c(=O)c3ccc(C(=O)NCc4ccco4)cc3n(Cc3ccccc3C#N)c2=O)cc1 | -3 | -2 | 6 | -3 | 1
Cc1ccc(N2CCN(N=Cc3ccncc3)CC2)cc1 | . | . | . | . | 2
CC1=C(C(=O)Nc2ccc(C)cc2C)C(c2cccc([N+](=O)[O-])c2)n2nc(C(=O)OC(C)C)nc2N1 (stereo not drawn) | 0 | 1 | 27 | -1 | 2
Cc1ccc(NC(=O)COC(=O)CNC(=O)C2CCCCC2)c(Br)c1 | -1 | 47* | 20 | -4 | 1
CN1CCN(C(=O)C2=C[C@@H](c3ccc(Br)cc3)C[C@@H](OCc3ccc(CO)cc3)O2)CC1 | -1 | 17* | 0 | -2 | -1
CCC1CCCCN1Cc1nc2c(c(=O)n(C)c(=O)n2C)n1CCC(C)C (stereo not drawn) | 2 | 0 | . | -2 | 4
COc1cc(/C=C2/SC(=S)N(Cc3ccccc3)C2=O)cc(Cl)c1O | . | 3 | . | . | .
Cc1ccc[n+](CC(=O)/C=C2\N(C)c3ccccc3C2(C)C)c1 | 2 | 2 | 0 | -1 | 20*
CN(C)S(=O)(=O)c1cccc(NC(=S)NN=Cc2ccco2)c1 | . | . | . | . | 9
O=C(O)c1ccc(NC2=C/C(=N/S(=O)(=O)c3ccccc3)c3ccccc3C2=O)cc1 | 6 | . | 103* | -2 | .
Cc1sc(NC(=O)Cn2[nH]c(=O)c3ccccc3c2=O)nc1-c1ccccc1 | 2 | -1 | 88* | -2 | -5
Nc1ccc(-c2nnnn2-c2ccc(N)cc2)cc1 | 1 | -1 | . | -3 | 1
Cc1ccc(C)c(S(=O)(=O)N2CCCN(C)CC2)c1 | 0 | 4 | . | -4 | 5
Cc1nn(CCO)c2nc(-c3cccs3)cc(C(F)(F)F)c12 | 1 | 4 | 85* | 5 | -344
Cc1ccc(C2=NN(C(=O)CCC(=O)O)C(c3cn(-c4ccccc4)nc3-c3ccc(C)cc3)C2)cc1 (stereo not drawn) | 1 | 3 | 95* | 1 | 2
CCOC(=O)c1cc2c(ccn2C)n1CC(=O)N1CCN(c2ccc(F)cc2)CC1 | -2 | -3 | -13 | -4 | 5
CCc1cc(-c2[nH]ncc2-c2ccc(OC)cc2)c(O)cc1O | 0 | -3 | . | -3 | 2
Cc1nnc(NC(=O)C2CCN(S(=O)(=O)c3cc([N+](=O)[O-])ccc3Cl)CC2)o1 | -2 | . | . | 2 | 0
CCOC(=O)c1[nH]c2ccc(OCC)cc2c1NC(=O)CN1CCCC(C)C1 (stereo not drawn) | 2 | 6 | -4 | -3 | -53
CCCc1cc(Nc2cccc(OC)c2)n2ncnc2n1 | -1 | 18* | 44 | -1 | 0
Cc1ccc(NC(=O)CCC(=O)NN=Cc2coc3ccc(F)cc3c2=O)cc1 | . | . | . | . | -5
Cc1nn(-c2ccccc2Cl)c(Cl)c1C=NNc1cccc(C(=O)O)c1 | . | . | . | . | 1
Cc1ccc(C2OCC3(CO2)COC(c2ccc(C)cc2)OC3)cc1 (stereo not drawn) | -2 | 1 | 80* | -2 | 3
C/C=C/Cn1c(SCc2ccc(Cl)cc2)nc2c1c(=O)[nH]c(=O)n2C | 1 | -3 | 76* | 13 | 0
O=C(NN=C1CC2C=CCC12)c1ccc(Br)o1 (stereo not drawn) | . | . | . | . | 4
CCOc1cc(/C=N\NC(=O)c2ccc(NC(=O)C(C)(C)C)cc2)ccc1OC(=O)c1ccc(C)cc1 | 6 | 0 | 83* | 5 | .
